Results from ChEMBL document CHEMBL1287648, “Development of 3-aryl-1-isoquinolinamines as potent antitumor agents based on CoMFA” (Eur J Med Chem, 2010).

Assays:
[1] = system: CAKI-1; assay: Cytotoxicity against human Caki1 cells by sulforhodamine B method; assay type: functional, cell-based
[2] = system: PC-3; assay: Cytotoxicity against human PC3 cells by sulforhodamine B method; assay type: functional, cell-based
[3] = system: OVCAR-3; assay: Cytotoxicity against human OVCAR-3 cells by sulforhodamine B method; assay type: functional, cell-based
[4] = system: MDA-MB-231; assay: Cytotoxicity against human MDA-MB-231 cells by sulforhodamine B method; assay type: functional, cell-based
[5] = system: A549; assay: Cytotoxicity against human A549 cells by sulforhodamine B method; assay type: functional, cell-based
[6] = system: SNB-19; assay: Cytotoxicity against human SNB19 cells by sulforhodamine B method; assay type: functional, cell-based
[7] = system: HCT-116; assay: Cytotoxicity against human HCT116 cells by sulforhodamine B method; assay type: functional, cell-based
[8] = system: SK-MEL-28; assay: Cytotoxicity against human SK-MEL-28 cells by sulforhodamine B method; assay type: functional, cell-based
[9] = system: PANC-1; assay: Cytotoxicity against human PANC1 cells by sulforhodamine B method; assay type: functional, cell-based
[10] = system: HeLa; assay: Cell cycle arrest in human HeLa cells assessed as accumulation at G2/M phase at 300 nM after 24 hrs using propidium iodide staining by flow cytometry relative to control; assay type: functional
Procedure, shortened: (§1)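 HeLa cells exposed 24 h to compound (50–500 nM range) or left untreated, then washed and harvested. DNA was stained with propidium iodide and cell-cycle phase distribution measured by flow cytometry.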

[11] = system: HeLa; assay: Cell cycle arrest in human HeLa cells assessed as accumulation at G1 phase at 200 nM after 24 hrs using propidium iodide staining by flow cytometry relative to control; assay type: functional; procedure, shortened: as §1
[12] = system: HeLa; assay: Cell cycle arrest in human HeLa cells assessed as accumulation at G1 phase at 50 nM after 24 hrs using propidium iodide staining by flow cytometry relative to control; assay type: functional; procedure, shortened: as §1
[13] = system: HeLa; assay: Cell cycle arrest in human HeLa cells assessed as accumulation at S phase at 50 nM after 24 hrs using propidium iodide staining by flow cytometry relative to control; assay type: functional; procedure, shortened: as §1
[14] = system: HeLa; assay: Cell cycle arrest in human HeLa cells assessed as accumulation at S phase at 500 nM after 24 hrs using propidium iodide staining by flow cytometry relative to control; assay type: functional; procedure, shortened: as §1
[15] = system: HeLa; assay: Cell cycle arrest in human HeLa cells assessed as accumulation at G2/M phase at 200 nM after 24 hrs using propidium iodide staining by flow cytometry relative to control; assay type: functional; procedure, shortened: as §1
[16] = system: HeLa; assay: Induction of apoptosis in human HeLa cells at 300 nM after 24 hrs using propidium iodide/annexin V staining by flow cytometry relative to control; assay type: functional
Procedure, shortened: (§2)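 Annexin V/PI apoptosis assay: HeLa cells given compound (50–500 nM, 24 h) or no treatment, then co-stained with FITC-annexin V and propidium iodide. Phosphatidylserine externalization was scored by flow cytometry, with early apoptotic (annexin V-positive) and late apoptotic quadrants read separately.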

[17] = system: HeLa; assay: Cell cycle arrest in human HeLa cells assessed as accumulation at G1 phase at 300 nM after 24 hrs using propidium iodide staining by flow cytometry relative to control; assay type: functional; procedure, shortened: as §1
[18] = system: HeLa; assay: Cell cycle arrest in human HeLa cells assessed as accumulation at G2/M phase at 50 nM after 24 hrs using propidium iodide staining by flow cytometry relative to control; assay type: functional; procedure, shortened: as §1
[19] = system: HeLa; assay: Induction of apoptosis in human HeLa cells at 200 nM after 24 hrs using propidium iodide/annexin V staining by flow cytometry relative to control; assay type: functional; procedure, shortened: as §2
[20] = system: HeLa; assay: Induction of apoptosis in human HeLa cells at 50 nM after 24 hrs using propidium iodide/annexin V staining by flow cytometry relative to control; assay type: functional; procedure, shortened: as §2
[21] = system: HeLa; assay: Cell cycle arrest in human HeLa cells assessed as accumulation at G1 phase at 500 nM after 24 hrs using propidium iodide staining by flow cytometry relative to control; assay type: functional; procedure, shortened: as §1
[22] = system: HeLa; assay: Cell cycle arrest in human HeLa cells assessed as accumulation at G2/M phase at 500 nM after 24 hrs using propidium iodide staining by flow cytometry relative to control; assay type: functional; procedure, shortened: as §1
[23] = system: HeLa; assay: Cell cycle arrest in human HeLa cells assessed as accumulation at S phase at 300 nM after 24 hrs using propidium iodide staining by flow cytometry relative to control; assay type: functional; procedure, shortened: as §1
[24] = system: HeLa; assay: Induction of apoptosis in human HeLa cells at 500 nM after 24 hrs using propidium iodide/annexin V staining by flow cytometry relative to control; assay type: functional; procedure, shortened: as §2
[25] = system: HeLa; assay: Cell cycle arrest in human HeLa cells assessed as accumulation at S phase at 100 nM after 24 hrs using propidium iodide staining by flow cytometry relative to control; assay type: functional; procedure, shortened: as §1
[26] = system: HeLa; assay: Induction of apoptosis in human HeLa cells at 100 nM after 24 hrs using propidium iodide/annexin V staining by flow cytometry relative to control; assay type: functional; procedure, shortened: as §2
[27] = system: HeLa; assay: Cell cycle arrest in human HeLa cells assessed as accumulation at G1 phase at 100 nM after 24 hrs using propidium iodide staining by flow cytometry relative to control; assay type: functional; procedure, shortened: as §1
[28] = system: HeLa; assay: Cell cycle arrest in human HeLa cells assessed as accumulation at G2/M phase at 100 nM after 24 hrs using propidium iodide staining by flow cytometry relative to control; assay type: functional; procedure, shortened: as §1
[29] = system: HeLa; assay: Cell cycle arrest in human HeLa cells assessed as accumulation at S phase at 200 nM after 24 hrs using propidium iodide staining by flow cytometry relative to control; assay type: functional; procedure, shortened: as §1

| SMILES | IC50 [1] | IC50 [2] | IC50 [3] | IC50 [4] | IC50 [5] | IC50 [6] | IC50 [7] | IC50 [8] | IC50 [9] | further results |
| --- | --- | --- | --- | --- | --- | --- | --- | --- | --- | --- |
| COc1cccc(-c2cc3cc(C)ccc3c(N)n2)c1 | 0.69 µM | 1.19 µM | 0.47 µM | 0.57 µM | 0.107 µM | 0.75 µM | 0.59 µM | 0.72 µM | 1.28 µM | – |
| Cc1ccc2c(N)nc(-c3c(C)cccc3C)cc2c1 | 0.12 µM | 0.24 µM | 0.16 µM | 0.14 µM | 0.38 µM | 0.24 µM | 0.17 µM | 0.23 µM | 0.21 µM | – |
| Cc1cccc(-c2cc3cc(C)ccc3c(N)n2)c1 | 0.16 µM | 0.22 µM | 0.15 µM | 0.15 µM | 0.182 µM | 0.21 µM | 0.18 µM | 0.25 µM | 0.2 µM | – |
| COc1cccc(-c2cc3ccc(C)cc3c(N)n2)c1 | 0.14 µM | 0.42 µM | 0.24 µM | 0.17 µM | 0.447 µM | 0.48 µM | 0.21 µM | 0.41 µM | 0.47 µM | – |
| Cc1ccc2cc(-c3ccccc3C)nc(N)c2c1 | 0.14 µM | 0.26 µM | 0.1 µM | 0.075 µM | 0.0537 µM | 0.16 µM | 0.12 µM | 0.18 µM | 0.2 µM | – |
| CN(C)c1cccc2c(N)nc(-c3ccccc3)cc12 | > 10 µM | > 10 µM | > 10 µM | > 10 µM | > 10 µM | > 10 µM | > 10 µM | > 10 µM | > 10 µM | – |
| COc1ccc(-c2cc3cc(C)ccc3c(N)n2)cc1OC | 0.51 µM | 2.69 µM | 0.57 µM | 0.66 µM | 0.562 µM | 2.15 µM | 0.85 µM | 1.41 µM | 1.75 µM | – |
| Cc1ccc2c(N)nc(-c3ccc4c(c3)OCO4)cc2c1 | 0.11 µM | 0.19 µM | 0.16 µM | 0.13 µM | 0.141 µM | 0.23 µM | 0.16 µM | 0.22 µM | 0.22 µM | – |
| COc1ccc(-c2cc3cc(C)ccc3c(N)n2)c(C)c1 | 0.12 µM | 0.25 µM | 0.17 µM | 0.15 µM | 0.17 µM | 0.28 µM | 0.17 µM | 0.29 µM | 0.24 µM | – |
| COc1cc2cc(-c3ccccc3)nc(N)c2cc1OC | 0.59 µM | 0.58 µM | 0.27 µM | 0.44 µM | 0.129 µM | 0.71 µM | 0.52 µM | 0.75 µM | 0.67 µM | – |
| COc1cccc(-c2cc3cc(OC)c(OC)cc3c(N)n2)c1 | 0.17 µM | 0.18 µM | 0.074 µM | 0.14 µM | 0.759 µM | 0.22 µM | 0.16 µM | 0.23 µM | 0.19 µM | Activity [10]: 83.14%; Activity [11]: 15.58%; Activity [12]: 48.83%; Activity [13]: 15.37%; Activity [14]: 4.77%; Activity [15]: 73.06%; Activity [16]: 9.78%; Activity [17]: 10.26%; Activity [18]: 35.8%; Activity [19]: 8.8%; Activity [20]: 5.92%; Activity [21]: 8.25%; Activity [22]: 86.98%; Activity [23]: 6.6%; Activity [24]: 12.52%; Activity [25]: 16.12%; Activity [26]: 6.14%; Activity [27]: 35.29%; Activity [28]: 48.59%; Activity [29]: 11.36% |
| COc1cc(OC)cc(-c2cc3cc(OC)c(OC)cc3c(N)n2)c1 | 0.54 µM | 0.72 µM | 0.19 µM | 0.4 µM | 0.282 µM | 0.4 µM | 0.77 µM | 0.69 µM | 0.7 µM | – |
| COc1cc2cc(-c3ccccc3C)nc(N)c2cc1OC | 0.67 µM | 1.25 µM | 0.38 µM | 0.54 µM | 0.437 µM | 0.56 µM | 0.78 µM | 0.91 µM | 0.83 µM | – |
| Cc1ccccc1-c1cc2c(N(C)C)cccc2c(N)n1 | > 10 µM | > 10 µM | > 10 µM | > 10 µM | > 10 µM | > 10 µM | > 10 µM | > 10 µM | > 10 µM | – |
| COc1ccc(-c2cc3c(N(C)C)cccc3c(N)n2)cc1OC | > 10 µM | > 10 µM | > 10 µM | > 10 µM | > 10 µM | > 10 µM | > 10 µM | > 10 µM | > 10 µM | – |
| Cc1ccc2c(N)nc(-c3ccccc3C)cc2c1 | – | – | – | – | 0.162 µM | – | – | – | – | – |
